Reference: ChEMBL document CHEMBL1121744, “Synthesis and antihypertensive activity of a series of 8-substituted 1-oxa-3,8-diazaspiro[4.5]decan-2-ones” (J Med Chem, 1981)
Where “and” joins values, the source holds several entries; their conditions need not be identical. Identical values can stand only once.

What was measured:
Rattus norvegicus [1] = assay: The antihypertensive activity as percentage fall in systolic blood pressure in spontaneously hypertensive rats after a period of 1 hr for a dose of 50 mg/kg po
Rattus norvegicus [2] = assay: The antihypertensive activity as percentage fall in systolic blood pressure in spontaneously hypertensive rats after a period of 3 hr for a dose of 50 mg/kg po
Rattus norvegicus [3] = assay: The antihypertensive activity as percentage fall in systolic blood pressure in spontaneously hypertensive rats after a period of 4 hr for a dose of 50 mg/kg po
Rattus norvegicus [4] = assay: The antihypertensive activity as percentage fall in systolic blood pressure in spontaneously hypertensive rats after a period of 2 hr for a dose of 50 mg/kg po
[5] = (§1) Distribution coefficient between 1-Octanol and phosphate buffer at pH7.4; type: physicochemical; conditions: 1-octanol/phosphate buffer, pH 7.4
Rattus norvegicus [6] = assay: Antihypertensive activity as percentage fall in systolic blood pressure in spontaneously hypertensive rats after a period of 3 h for a dose of 50 mg/kg; type: functional, organism-based; design: dose 50 mg/kg; conditions: Artery
In short: (§2)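 Male Okamoto-Aoki SHR, trained, in groups of four matched for mean systolic pressure; one group per run received water vehicle. Oral dosing in water (0.1 mL per 10 g) on two consecutive mornings. After the day-2 dose, rats were restrained at 30.0 ± 1.0 °C. Systolic pressure was read by tail cuff (inflated to 300 mmHg, first pulse) at 1–4 h. % fall is versus the untreated control group, by 1-tail t test (p ≤ 0.05).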

Rattus norvegicus [7] = assay: Antihypertensive activity as percentage fall in systolic blood pressure in spontaneously hypertensive rats after a period of 2 hr for a dose of 50 mg/kg; type: functional, organism-based; design: dose 50 mg/kg; conditions: Artery
In short: as §2

Rattus norvegicus [8] = assay: Antihypertensive activity as percentage fall in systolic blood pressure in spontaneously hypertensive rats after a period of 1 hr for a dose of 50 mg/kg po; type: functional, organism-based; design: dose 50 mg/kg; conditions: Artery
In short: as §2

Rattus norvegicus [9] = assay: Antihypertensive activity as percentage fall in systolic blood pressure in spontaneously hypertensive rats after a period of 4 hr for a dose of 50 mg/kg; type: functional, organism-based; design: dose 50 mg/kg; conditions: Artery
In short: as §2

[10] = as §1; type: physicochemical; conditions: 1-octanol/phosphate buffer, pH 7.4; remark: listed apart in the source
In short: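 Octanol/buffer distribution measured at pH 7.4 in phosphate with sodium chloride. Either HPLC (0.004 M) or shake flask.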

[11] = molecular target: T1, Adrenergic receptor alpha-2 (Rattus norvegicus, UniProt P22086+P19328+P22909); assay: Antagonistic potency of compound for Alpha-2 adrenergic receptor; type: functional
T1 sequence (P22086 whole entry): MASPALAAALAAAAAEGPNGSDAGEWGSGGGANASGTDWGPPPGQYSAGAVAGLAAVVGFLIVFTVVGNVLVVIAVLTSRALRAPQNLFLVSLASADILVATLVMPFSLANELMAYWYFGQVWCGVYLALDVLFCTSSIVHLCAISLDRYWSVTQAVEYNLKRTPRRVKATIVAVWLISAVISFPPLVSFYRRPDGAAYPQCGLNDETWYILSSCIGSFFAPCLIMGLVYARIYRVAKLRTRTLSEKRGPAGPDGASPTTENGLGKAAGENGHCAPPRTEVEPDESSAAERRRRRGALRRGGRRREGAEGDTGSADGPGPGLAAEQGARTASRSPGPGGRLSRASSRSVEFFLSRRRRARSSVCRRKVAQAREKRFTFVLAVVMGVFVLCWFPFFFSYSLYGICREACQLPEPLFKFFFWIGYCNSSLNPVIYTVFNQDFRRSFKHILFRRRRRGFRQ
T1 sequence (P19328 whole entry): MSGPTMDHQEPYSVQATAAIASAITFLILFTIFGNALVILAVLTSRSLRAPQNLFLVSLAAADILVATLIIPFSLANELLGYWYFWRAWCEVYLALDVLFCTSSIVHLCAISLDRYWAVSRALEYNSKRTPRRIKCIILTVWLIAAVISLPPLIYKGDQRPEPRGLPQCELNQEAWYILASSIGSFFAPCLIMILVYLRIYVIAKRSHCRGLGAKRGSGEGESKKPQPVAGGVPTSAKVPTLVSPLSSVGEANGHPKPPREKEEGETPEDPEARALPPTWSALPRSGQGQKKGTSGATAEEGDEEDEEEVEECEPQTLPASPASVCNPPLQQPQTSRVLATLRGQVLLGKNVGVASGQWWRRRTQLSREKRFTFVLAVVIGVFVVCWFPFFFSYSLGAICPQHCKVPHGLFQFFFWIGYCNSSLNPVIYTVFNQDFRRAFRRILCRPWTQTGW
T1 sequence (P22909 whole entry): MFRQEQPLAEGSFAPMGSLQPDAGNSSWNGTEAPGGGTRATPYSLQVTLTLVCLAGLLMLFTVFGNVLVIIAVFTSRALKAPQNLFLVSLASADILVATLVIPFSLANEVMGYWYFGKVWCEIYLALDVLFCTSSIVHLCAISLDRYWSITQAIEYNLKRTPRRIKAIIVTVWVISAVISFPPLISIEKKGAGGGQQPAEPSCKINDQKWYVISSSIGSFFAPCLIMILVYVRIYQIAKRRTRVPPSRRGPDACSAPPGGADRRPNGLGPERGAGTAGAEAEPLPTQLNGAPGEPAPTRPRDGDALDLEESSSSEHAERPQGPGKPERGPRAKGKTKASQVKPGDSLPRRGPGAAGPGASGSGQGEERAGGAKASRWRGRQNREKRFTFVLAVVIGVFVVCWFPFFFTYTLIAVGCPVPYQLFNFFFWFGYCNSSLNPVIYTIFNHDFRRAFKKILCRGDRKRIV

[12] = molecular target: T2, Adrenergic receptor alpha-1 (Rattus norvegicus, UniProt P15823+P23944+P43140); assay: Antagonistic potency of compound for Alpha-1 adrenergic receptor; type: functional
T2 sequence (P15823 whole entry): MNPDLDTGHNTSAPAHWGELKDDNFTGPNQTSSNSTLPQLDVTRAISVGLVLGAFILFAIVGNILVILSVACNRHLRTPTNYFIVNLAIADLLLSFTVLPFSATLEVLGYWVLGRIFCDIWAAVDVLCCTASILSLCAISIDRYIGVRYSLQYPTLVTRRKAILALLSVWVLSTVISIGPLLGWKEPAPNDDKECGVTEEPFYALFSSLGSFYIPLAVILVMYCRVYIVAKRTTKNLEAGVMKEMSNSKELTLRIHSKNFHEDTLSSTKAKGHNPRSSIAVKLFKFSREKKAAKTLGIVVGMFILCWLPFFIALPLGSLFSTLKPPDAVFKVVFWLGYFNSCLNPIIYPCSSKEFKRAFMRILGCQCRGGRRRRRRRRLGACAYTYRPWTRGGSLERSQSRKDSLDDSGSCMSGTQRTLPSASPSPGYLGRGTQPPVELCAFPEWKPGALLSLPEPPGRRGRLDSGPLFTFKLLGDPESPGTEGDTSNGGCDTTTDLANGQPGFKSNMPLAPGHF
T2 sequence (P23944 whole entry): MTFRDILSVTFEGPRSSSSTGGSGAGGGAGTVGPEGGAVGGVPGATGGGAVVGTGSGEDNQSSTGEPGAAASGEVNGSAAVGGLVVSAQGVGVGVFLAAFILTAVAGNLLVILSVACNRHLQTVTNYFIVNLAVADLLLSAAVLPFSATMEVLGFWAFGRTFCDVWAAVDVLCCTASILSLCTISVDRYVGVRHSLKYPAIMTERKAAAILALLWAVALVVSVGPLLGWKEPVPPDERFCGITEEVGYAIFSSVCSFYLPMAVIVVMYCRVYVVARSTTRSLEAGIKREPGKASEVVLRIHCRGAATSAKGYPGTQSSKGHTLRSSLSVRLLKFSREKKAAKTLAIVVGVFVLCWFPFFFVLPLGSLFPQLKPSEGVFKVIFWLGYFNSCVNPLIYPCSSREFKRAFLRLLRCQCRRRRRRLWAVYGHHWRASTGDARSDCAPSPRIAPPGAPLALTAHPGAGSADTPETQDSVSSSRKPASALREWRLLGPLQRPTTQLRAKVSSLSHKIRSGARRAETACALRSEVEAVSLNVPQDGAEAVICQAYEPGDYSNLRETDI
T2 sequence (P43140 whole entry): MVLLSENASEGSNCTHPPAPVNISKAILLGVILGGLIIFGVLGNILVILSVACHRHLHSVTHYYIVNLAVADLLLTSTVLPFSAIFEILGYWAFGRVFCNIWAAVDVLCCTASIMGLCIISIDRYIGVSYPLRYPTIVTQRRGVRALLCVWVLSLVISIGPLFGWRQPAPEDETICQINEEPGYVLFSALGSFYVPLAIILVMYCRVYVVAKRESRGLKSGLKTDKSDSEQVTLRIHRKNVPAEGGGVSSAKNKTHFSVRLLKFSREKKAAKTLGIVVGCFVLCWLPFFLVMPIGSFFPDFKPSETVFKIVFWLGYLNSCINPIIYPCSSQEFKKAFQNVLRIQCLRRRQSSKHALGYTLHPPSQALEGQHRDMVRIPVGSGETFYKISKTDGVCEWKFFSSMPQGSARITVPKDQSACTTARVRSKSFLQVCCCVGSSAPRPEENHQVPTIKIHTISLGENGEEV

Rattus norvegicus [13] = assay: Antihypertensive activity as percentage fall in systolic blood pressure in spontaneously hypertensive rats after a period of 1 hr for a dose of 50 mg/kg; type: functional, Artery
In short: as §2

Rattus norvegicus [14] = assay: Percentage fall in systolic blood pressure in spontaneously hypertensive rats after 2 hr following 50 mg/kg p.o.; type: functional, Artery; conditions: route oral, 50 mg/kg
In short: as §2

Rattus norvegicus [15] = assay: Percentage fall in systolic blood pressure in spontaneously hypertensive rats after 3 h following 50 mg/kg p.o.; type: functional, Artery; conditions: route oral
In short: as §2

SMILES | Decrease in blood pressure (Rattus norvegicus [1]) | Decrease in blood pressure (Rattus norvegicus [2]) | Decrease in blood pressure (Rattus norvegicus [3]) | Decrease in blood pressure (Rattus norvegicus [4]) | logD [5] | Decrease in blood pressure (Rattus norvegicus [6]) | Decrease in blood pressure (Rattus norvegicus [7]) | Decrease in blood pressure (Rattus norvegicus [8]) | Decrease in blood pressure (Rattus norvegicus [9]) | logD [10] | pA2 [11] | pA2 [12] | Decrease in blood pressure (Rattus norvegicus [13]) | Decrease in blood pressure (Rattus norvegicus [14]) | Decrease in blood pressure (Rattus norvegicus [15])
CCC1NC(=O)OC12CCN(CC(O)C1COc3ccccc3O1)CC2 (centres undefined) | 47% | 32% | 40% | 43% | – | – | – | – | – | – | – | – | – | – | –
COc1ccccc1OCC(O)CN1CCC2(CC1)CN(Cc1ccccc1)C(=O)O2 (centres undefined) | – | – | – | – | 2.19 | Not significant | Not significant | Not significant | Not significant | – | – | – | – | – | –
CCC1NC(=O)OC12CCN(CCc1c[nH]c3ccccc13)CC2 (centres undefined) | 23% | 17% | 22% | 27% | – | – | – | – | – | 1.95 | 6 | 7.6 | 39% | 27% and 26% | 17%
